Results as given in ChEMBL document CHEMBL3632598, “Stereospecific inhibition of nitric oxide production in macrophage cells by flavanonols: Synthesis and the structure-activity relationship” (Bioorg Med Chem, 2015).
Where a name gives a salt, the structure may show the parent alone.

How the values were obtained:
[1] = Antioxidant activity assessed as DPPH radical scavenging activity after 30 mins by spectrophotometry; type: physicochemical
RAW264.7 [2] = experiment: Antiinflammatory activity in mouse RAW264.7 cells assessed as inhibition of LPS-induced nitric oxide production at 100 uM pre-incubated for 2 hrs before LPS stimulation for 16 hrs by Griess method; type: functional
In short: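 RAW 264.7 cells (1.6 × 10^6 cells/mL) in F-12 Ham medium with 10% FBS, glutamate and penicillin-streptomycin. Compounds were given as DMSO stock diluted 1:100 in medium, final 100 µM, and concentration was checked by UV absorbance. After 2 h at 37 °C, LPS was added to a final 100 ng/mL and cells were incubated 16 h. Aminoguanidine was the positive control; mean ± S.D., n = 3.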

RAW264.7 [3] = experiment: Cytotoxicity against mouse RAW264.7 cells assessed as cell viability at 100 uM pre-incubated for 2 hrs before LPS stimulation for 16 hrs followed by 4 hrs incubation by alamar blue assay; type: cell-based; settings: raw264.7, 100 µM
In short: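 Viability was read on the RAW 264.7 cells left after supernatant removal in the LPS/NO assay (100 µM compound, 2 h pre-incubation, LPS 100 ng/mL for 16 h). AlamarBlue was added and plates were incubated 4 h at 37 °C. Absorbance was read at 570 nm (reference 655 nm).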

SMILES | EC50 [1] [µM] | inhibition at 100 µM (RAW264.7 [2]) [%] | Activity (RAW264.7 [3])
COc1ccc([C@@H]2Oc3cc(O)cc(O)c3C(=O)[C@H]2O)c(OC)c1 | > 100 | < 10 | 
O=C1c2c(O)cc(O)cc2O[C@@H](c2cc(O)cc(O)c2)[C@@H]1O | > 100 | < 10 | 
COc1ccc(OC)c([C@H]2Oc3cc(O)cc(O)c3C(=O)[C@@H]2O)c1 | > 100 | < 10 | 
O=C1c2c(O)cc(O)cc2O[C@@H](c2ccccc2O)[C@@H]1O | > 100 | < 15 | Non-toxic
N=C(N)NN [PIMAGEDINE HYDROCHLORIDE] |  | 72 | 
COc1ccc(C2Oc3cc(O)cc(O)c3C(=O)C2O)cc1OC (racemic) | > 100 | < 10 | 
COc1cccc([C@@H]2Oc3cc(O)cc(O)c3C(=O)[C@H]2O)c1OC | > 100 | < 10 | 
O=C1c2c(O)cc(O)cc2O[C@H](c2cc(O)cc(O)c2)[C@H]1O | > 100 | < 10 | 
COc1cccc([C@@H]2Oc3cc(O)cc(O)c3C(=O)[C@H]2O)c1 | > 100 | < 10 | 
O=C1c2c(O)cc(O)cc2O[C@H](c2cc(O)ccc2O)[C@H]1O | 24.5 | 30 | Non-toxic
O=C1c2c(O)cc(O)cc2O[C@@H](c2cccc(O)c2)[C@@H]1O | > 100 | < 15 | Non-toxic
O=C1c2c(O)cc(O)cc2O[C@@H](c2ccc(O)cc2O)[C@@H]1O | > 100 | < 10 | 
COc1cccc(OC)c1C1Oc2cc(O)cc(O)c2C(=O)C1O (racemic) | > 100 | < 10 | 
O=C1c2c(O)cc(O)cc2O[C@@H](c2ccc(O)cc2)[C@@H]1O | > 100 | < 10 | 
O=C1c2c(O)cc(O)cc2O[C@@H](c2cc(O)ccc2O)[C@@H]1O | 25.4 | < 15 | Non-toxic
COc1cc(OC)cc([C@H]2Oc3cc(O)cc(O)c3C(=O)[C@@H]2O)c1 | > 100 | < 10 | 
O=C1c2c(O)cc(O)cc2O[C@H](c2cccc(O)c2O)[C@H]1O | 12.5 | 70 | Non-toxic
O=C1c2c(O)cc(O)cc2O[C@H](c2ccccc2O)[C@H]1O | > 100 | 40 | Non-toxic
COc1cc(OC)cc([C@@H]2Oc3cc(O)cc(O)c3C(=O)[C@H]2O)c1 | > 100 | < 10 | 
COc1ccc([C@H]2Oc3cc(O)cc(O)c3C(=O)[C@@H]2O)c(OC)c1 | > 100 | < 10 | 
COc1cccc([C@H]2Oc3cc(O)cc(O)c3C(=O)[C@@H]2O)c1 | > 100 | < 10 | 
O=C(O)c1cc(O)c(O)c(O)c1 | 10 |  | 
O=C1c2c(O)cc(O)cc2O[C@@H](c2ccc(O)c(O)c2)[C@@H]1O | 12.6 | < 10 | 

More lines, main results first:

EC50 [1] [µM] | SMILES | inhibition at 100 µM (RAW264.7 [2]) [%] | Activity (RAW264.7 [3])
> 100 | O=C1c2c(O)cc(O)cc2O[C@H](c2ccccc2)[C@H]1O [PINOBAKSIN] | < 10 | 
> 100 | O=C1c2c(O)cc(O)cc2O[C@@H](c2ccccc2)[C@@H]1O | < 10 | 
> 100 | COc1ccc([C@@H]2Oc3cc(O)cc(O)c3C(=O)[C@H]2O)cc1 | < 10 | 
> 100 | COc1ccc([C@H]2Oc3cc(O)cc(O)c3C(=O)[C@@H]2O)cc1 | < 10 | 
> 100 | COc1ccccc1C1Oc2cc(O)cc(O)c2C(=O)C1O (racemic) | < 10 | 
> 100 | O=C1c2c(O)cc(O)cc2O[C@H](c2cccc(O)c2)[C@H]1O | 35 | Non-toxic
> 100 | O=C1c2c(O)cc(O)cc2O[C@H](c2ccc(O)cc2O)[C@H]1O [DIHYDROMORIN] | < 10 | 
13.2 | O=C1c2c(O)cc(O)cc2O[C@@H](c2cccc(O)c2O)[C@@H]1O | 45 | Non-toxic
13.9 | O=C1c2c(O)cc(O)cc2O[C@H](c2ccc(O)c(O)c2)[C@H]1O [(+)-TAXIFOLIN] | < 10 | 
> 100 | O=C1c2c(O)cc(O)cc2O[C@H](c2ccc(O)cc2)[C@H]1O [DIHYDROKAEMPFEROL] | < 10 | 
> 100 | COc1ccc(OC)c([C@@H]2Oc3cc(O)cc(O)c3C(=O)[C@H]2O)c1 | < 10 | 
> 100 | COc1cccc([C@H]2Oc3cc(O)cc(O)c3C(=O)[C@@H]2O)c1OC | < 10 | 
